Measurements published in ChEMBL document CHEMBL1141553, “Synthesis and pharmacological activity of chalcones derived from 2,4,6-trimethoxyacetophenone in RAW 264.7 cells stimulated by LPS: quantitative structure-activity relationships” (Bioorg Med Chem, 2008).

What was measured:
[1] = Selectivity for iNOS to nNOS
[2] = Selectivity for iNOS to eNOS
[3] = Cytotoxicity against mouse RAW264.7 cells assessed as cell viability at 3.78 uM by MTT assay; type: cell-based; details: read-out: Activity
RAW264.7 = assay: Inhibition of LPS-induced nitric oxide production in mouse RAW264.7 cells; type: functional, cell-based
Method in brief: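 Compounds were pre-added 30 min before LPS stimulation for 24 h. Supernatant was mixed 1:1 with Griess reagent (1% sulfanilamide, 0.1% naphthylethylenediamine dihydrochloride, 2% phosphoric acid) for 5 min at room temperature. Nitrite was read at OD 550 nm against a NaNO₂ standard curve. IC50 came from dose–inhibition curves, mean of four independent experiments.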

[4] = Cytotoxicity against mouse RAW264.7 cells assessed as cell viability at 13.10 uM by MTT assay; type: cell-based; details: read-out: Activity

| Selectivity ratio [1] | Selectivity ratio [2] | IC50 (RAW264.7) [µM] | Compound | viability at 3.78 µM [3] [%] | viability at 13.1 µM [4] [%] |
| --- | --- | --- | --- | --- | --- |
| 200 | 5000 | 3.78 | CC(=N)NCc1cccc(CN)c1 [1400W] | 82 | – |
| – | – | 13.1 | COc1cc(OC)c(C(=O)/C=C/c2ccc3c(c2)OCO3)c(OC)c1 | – | 100 |
